Test results reported in ChEMBL document CHEMBL4145617, “Chloramphenicol Derivatives with Antibacterial Activity Identified by Functional Metagenomics” (2018).
Converted amounts (≈) assume the structure as drawn. The source made the active and inactive calls. No cut-off for these calls is given here.

Tests used:
[1] = test system: Staphylococcus aureus; assay: Antimicrobial activity against methicillin-resistant Staphylococcus aureus ATCC 1708 at 200 ug/ml by Alamar blue based CLSI method; type: functional, organism-based
Outline: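 S. aureus ATCC 1708 tested by a modified CLSI method. Samples were dissolved in DMSO and serially diluted in 20% DMSO/saline, and final test concentrations were 1/100th of the DMSO stock. MIC was taken as the lowest concentration with no detectable growth.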

[2] = test system: Pseudomonas aeruginosa; assay: Antimicrobial activity against Pseudomonas aeruginosa ATCC 2108 at 200 ug/ml by Alamar blue based CLSI method; type: functional, organism-based
[3] = test system: Escherichia coli; assay: Antimicrobial activity against Escherichia coli ATCC 2452 at 200 ug/ml by Alamar blue based CLSI method; type: functional, organism-based
[4] = test system: Mycobacterium intracellulare; assay: Antimycobacterial activity against Mycobacterium intracellulare ATCC 23068 after 70 to 74 hrs by Alamar blue based CLSI method; type: functional
[5] = test system: Staphylococcus aureus; assay: Growth inhibition of Staphylococcus aureus EAMC30 at 62.5 ug/ml by Alamar blue based CLSI method relative to control; type: functional; details: read-out: GI
[6] = test system: Mycobacterium tuberculosis; assay: Antimycobacterial activity against Mycobacterium tuberculosis ATCC 25177 after 5 days by Alamar blue based CLSI method; type: functional; details: H37Ra, 120 h

Row | Structure (SMILES) | Activity [1] | Activity [2] | Activity [3] | MIC [4] | inhibition of growth at 62.5 µg/mL [5] | MIC [6]
1 | CCC(=O)OC[C@@H](NC(=O)C(Cl)Cl)[C@H](OC(C)=O)c1ccc([N+](=O)[O-])cc1 | inactive | inactive | inactive | – | – | –
2 | CC(=O)O[C@H](c1ccc([N+](=O)[O-])cc1)[C@@H](CO)NC(=O)C(Cl)Cl | – | – | – | 25 µg/mL (≈ 68.5 µM) | – | –
3 | CCC(=O)OC[C@@H](NC(=O)C(Cl)Cl)[C@H](O)c1ccc([N+](=O)[O-])cc1 | inactive | inactive | inactive | – | 72% | –
4 | CC(=O)OC[C@@H](NC(=O)C(Cl)Cl)[C@H](O)c1ccc([N+](=O)[O-])cc1 | inactive | inactive | inactive | 25 µg/mL (≈ 68.5 µM) | 15% | –
5 | CC(=O)OC[C@@H](NC(=O)C(Cl)Cl)[C@H](OC(C)=O)c1ccc([N+](=O)[O-])cc1 | inactive | inactive | inactive | – | – | –
6 | CCC(=O)OC[C@@H](NC(=O)C(Cl)Cl)[C@H](OC(=O)CC)c1ccc([N+](=O)[O-])cc1 | inactive | inactive | inactive | – | 40% | –
7 | CCCC(=O)OC[C@@H](NC(=O)C(Cl)Cl)[C@H](OC(=O)CCC)c1ccc([N+](=O)[O-])cc1 | inactive | inactive | inactive | – | 11% | –
8 | O=C(N[C@H](CO)[C@H](O)c1ccc([N+](=O)[O-])cc1)C(Cl)Cl [CHLORAMPHENICOL] | – | – | – | 25 µg/mL (≈ 77.4 µM) | – | > 100 µg/mL
9 | O=C(O[C@H](c1ccc([N+](=O)[O-])cc1)[C@@H](CO)NC(=O)C(Cl)Cl)c1ccc([N+](=O)[O-])cc1 | – | – | – | 12.5 µg/mL (≈ 26.5 µM) | 59% | 50 µg/mL (≈ 106 µM)
10 | CCCC(=O)O[C@H](c1ccc([N+](=O)[O-])cc1)[C@@H](COC(=O)CC)NC(=O)C(Cl)Cl | inactive | inactive | inactive | – | – | –
11 | CCCC(=O)OC[C@@H](NC(=O)C(Cl)Cl)[C@H](O)c1ccc([N+](=O)[O-])cc1 | inactive | inactive | inactive | – | 36% | –
12 | CCCC(=O)OC[C@@H](NC(=O)C(Cl)Cl)[C@H](OC(=O)CC)c1ccc([N+](=O)[O-])cc1 | inactive | inactive | inactive | – | – | –
13 | O=C(/C=C/c1ccccc1)O[C@H](c1ccc([N+](=O)[O-])cc1)[C@@H](CO)NC(=O)C(Cl)Cl | – | – | – | – | 35% | –
